Where two headings read alike, the source gives them in different places.
Assays:
[1] = tested on: healthy subjects; experiment: Tolerability assessment; type: in vivo, human; conditions: after multiple administrations in healthy subjects
Method in brief: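 Healthy subjects given at least one dose were followed from first administration to study end. Monitoring covered vital signs (systolic and diastolic pressure, pulse rate), physical examinations and adverse events. Events were elicited by nonleading open questioning and individual interviews, and each was judged for relation to the investigational drug.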

[2] = type: in vivo, human
Method in brief: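 Randomized open-label three-way crossover in healthy subjects: six sequences, five per sequence, ≥7 days washout. SGLT2 inhibitor 25 mg, PPAR-γ agonist 0.5 mg or both given orally once daily for 5 days, fasting ≥8 h. EDTA plasma sampled predose and 0.33–24 h after fifth dose; UPLC-MS/MS, calibration 5.00–1000 ng/mL. Noncompartmental analysis; mixed-effect model giving geometric mean ratios with 90% CI.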

[3] = empagliflozin, with vs without lobeglitazone
[4] = lobeglitazone, with vs without empagliflozin

90% CI of AUCtau combination therapy-to-monotherapy ratio [2, 3]	90% CI of Cmax,ss combination therapy-to-monotherapy ratio [2, 3]	90% CI of AUCtau combination therapy-to-monotherapy ratio [2, 4]	90% CI of Cmax,ss combination therapy-to-monotherapy ratio [2, 4]	Compound	other tolerability parameters (laboratory test results, vital signs, physical examination) [1]
0.945–1.133	0.956–1.150	–	–	OC[C@H]1O[C@@H](c2ccc(Cl)c(Cc3ccc(O[C@H]4CCOC4)cc3)c2)[C@H](O)[C@@H](O)[C@@H]1O [Empagliflozin]	no clinically significant findings
–	–	0.851–1.018	0.869–0.995	COc1ccc(Oc2cc(N(C)CCOc3ccc(CC4SC(=O)NC4=O)cc3)ncn2)cc1 (stereo not drawn) [Lobeglitazone]	no clinically significant findings

From paper PMC8089085 (Drug Design, Development and Therapy, 2021)
